Active and inactive are the calls of the source. The calls are words filed in the database; no cut-off is given here.
Assays:
HCT-116 [1] = assay: Induction of apoptosis in human HCT116 cells accumulation of cleaved caspase-9 level at 2 times IC50 after 8 hrs by Western blot analysis; type: functional, cell-based
Method in brief: (§1)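 Whole lysates in SDS/β-mercaptoethanol sample buffer run on 4–18% gradient SDS-PAGE and transferred to PVDF. Blocked in 5% milk/PBST, primary antibodies overnight at 4 °C, HRP secondaries 1 h. β-actin served as loading reference.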

HCT-116 [2] = assay: Induction of apoptosis in human HCT116 cells assessed as late apoptotic cells at 1 times IC50 after 24 hrs by annexin V-FITC/propidium iodide staining-based flow cytometry method (reference value: 5.4%); type: functional
MCF-10A [3] = assay: Induction of apoptosis in human MCF10A cells assessed as late apoptotic cells at 2 times IC50 after 24 hrs by annexin V-FITC/propidium iodide staining-based flow cytometry method (reference value: 3.81%); type: cell-based
HeLa = assay: Cytotoxicity against human HeLa cells assessed as reduction in cell viability after 72 hrs by MTS assay; type: functional, cell-based
Method in brief: (§2)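 MTS (CellTiter 96 AQueous One) proliferation read after 72 h of exposure across a concentration range. IC50 is the concentration giving 50% proliferation inhibition. Triplicate determinations in three independent experiments, mean ± SD.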

[4] = Induction of apoptosis in human MCF10A cells assessed as viable cells at 2 times IC50 after 24 hrs by annexin V-FITC/propidium iodide staining-based flow cytometry method (reference value: 95.4%); type: cell-based, MCF-10A; conditions: read-out: Activity
MCF-10A [5] = assay: Induction of apoptosis in human MCF10A cells assessed as late apoptotic cells at 1 times IC50 after 24 hrs by annexin V-FITC/propidium iodide staining-based flow cytometry method (reference value: 3.81%); type: cell-based
HCT-116 [6] = assay: Cell cycle arrest in human HCT116 cells assessed as increase in accumulation of cells at sub-G1 phase after 24 hrs by propidium iodide staining-based flow cytometry method; type: functional
HCT-116 [7] = assay: Cytotoxicity against human HCT116 cells assessed as reduction in cell viability after 72 hrs by MTS assay; type: functional, cell-based; conditions: HCT-116, 72 h
Method in brief: (§3)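 Cells kept in DMEM with 10% FBS at 37 °C, 5% CO2. Proliferation read by MTS (CellTiter 96 AQueous One) 72 h after exposure across a concentration range. IC50 is the concentration giving 50% proliferation inhibition. Triplicate wells, three independent experiments, mean ± SD.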

HCT-116 [8] = assay: Induction of apoptosis in human HCT116 cells after 24 hrs by acridine orange/ethidium bromide staining-based fluorescence microscopic analysis; type: functional, cell-based
HCT-116 [9] = assay: Induction of reactive oxygen species generation in human HCT116 cells assessed as increase in mitochondrial superoxide generation at 1 to 2 times IC50 after 24 hrs by MitoSOX red dye-based fluorescence microscopic analysis; type: functional, cell-based
HCT-116 [10] = assay: Induction of apoptosis in human HCT116 cells accumulation of cleaved PARP1 level at 2 times IC50 after 12 hrs by Western blot analysis; type: functional, cell-based; method in brief: as §1
HT-29 = assay: Cytotoxicity against human HT-29 cells assessed as reduction in cell viability after 72 hrs by MTS assay; type: functional, cell-based; conditions: HT-29, 72 h; method in brief: as §2
HCT-116 [11] = assay: Induction of apoptosis in human HCT116 cells assessed as viable cells at 1 times IC50 after 24 hrs by annexin V-FITC/propidium iodide staining-based flow cytometry method (reference value: 86.0%); type: functional
HCT-116 [12] = assay: Induction of apoptosis in human HCT116 cells assessed as necrotic cells at 2 times IC50 after 24 hrs by annexin V-FITC/propidium iodide staining-based flow cytometry method (reference value: 4.8%); type: functional
HCT-116 [13] = assay: Induction of apoptosis in human HCT116 cells accumulation of cleaved caspase-7 level at 2 times IC50 after 12 hrs by Western blot analysis; type: functional, cell-based; method in brief: as §1
MCF-10A [14] = assay: Induction of apoptosis in human MCF10A cells assessed as early apoptotic cells at 2 times IC50 after 24 hrs by annexin V-FITC/propidium iodide staining-based flow cytometry method (reference value: 0.20%); type: cell-based
MCF7 [15] = assay: Cytotoxicity against human MCF7 cells assessed as reduction in cell viability after 72 hrs by MTS assay; type: functional, cell-based; conditions: MCF7, 72 h; method in brief: as §3
HCT-116 [16] = assay: Induction of apoptosis in human HCT116 cells assessed as late apoptotic cells at 2 times IC50 after 24 hrs by annexin V-FITC/propidium iodide staining-based flow cytometry method (reference value: 5.4%); type: functional
MCF7 [17] = assay: Cytotoxicity against human MCF7 cells assessed as reduction in cell viability at 20 uM after 72 hrs by MTS assay relative to control; type: functional
Method in brief: (§4)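 Cells grown in DMEM with 10% FBS at 37 °C, 5% CO2, exposed to 20 μM for 72 h. Proliferation read by MTS and inhibition expressed relative to vehicle. ≥50% inhibition counted as active. Triplicate wells, three independent experiments.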

[18] = Induction of apoptosis in human MCF10A cells assessed as viable cells at 1 times IC50 after 24 hrs by annexin V-FITC/propidium iodide staining-based flow cytometry method (reference value: 95.4%); type: cell-based, MCF-10A; conditions: read-out: Activity
HCT-116 [19] = assay: Induction of apoptosis in human HCT116 cells after 24 hrs by annexin V-FITC/propidium iodide staining-based flow cytometry method; type: functional, cell-based
[20] = Selectivity index, ratio of IC50 for human MCF10A cells to IC50 for human MCF7 cells; type: toxicity; conditions: MCF10A cells versus MCF7 cells, read-out: Ratio IC50
HCT-116 [21] = assay: Induction of apoptosis in human HCT116 cells accumulation of cleaved caspase-9 level at 2 times IC50 after 12 hrs by Western blot analysis; type: functional, cell-based; method in brief: as §1
MCF-10A [22] = assay: Induction of apoptosis in human MCF10A cells after 24 hrs by annexin V-FITC/propidium iodide staining-based flow cytometry method; type: cell-based
MCF-10A [23] = assay: Induction of apoptosis in human MCF10A cells assessed as early apoptotic cells at 1 times IC50 after 24 hrs by annexin V-FITC/propidium iodide staining-based flow cytometry method (reference value: 0.20%); type: cell-based
HCT-116 [24] = assay: Induction of apoptosis in human HCT116 cells assessed as necrotic cells at 1 times IC50 after 24 hrs by annexin V-FITC/propidium iodide staining-based flow cytometry method (reference value: 4.8%); type: functional
HCT-116 [25] = assay: Cytotoxicity against human HCT116 cells assessed as reduction in cell viability at 20 uM after 72 hrs by MTS assay relative to control; type: functional; method in brief: as §4
MDA-MB-231 = assay: Cytotoxicity against human MDA-MB-231 cells assessed as reduction in cell viability after 72 hrs by MTS assay; type: functional, cell-based; conditions: MDA-MB-231, 72 h; method in brief: as §2
HCT-116 [26] = assay: Induction of apoptosis in human HCT116 cells accumulation of cleaved caspase-3 level at 2 times IC50 after 12 hrs by Western blot analysis; type: functional, cell-based; method in brief: as §1
MCF-10A [27] = assay: Induction of apoptosis in human MCF10A cells assessed as necrotic cells at 2 times IC50 after 24 hrs by annexin V-FITC/propidium iodide staining-based flow cytometry method (reference value: 0.57%); type: cell-based
A549 = assay: Cytotoxicity against human A549 cells assessed as reduction in cell viability after 72 hrs by MTS assay; type: functional, cell-based; conditions: A549, 72 h; method in brief: as §2
HCT-116 [28] = assay: Induction of apoptosis in human HCT116 cells assessed as viable cells at 2 times IC50 after 24 hrs by annexin V-FITC/propidium iodide staining-based flow cytometry method (reference value: 86.0%); type: functional
HCT-116 [29] = assay: Induction of mitochondrial membrane depolarization in human HCT116 cells at 2 times IC50 after 24 hrs by JC-1 staining based fluorescence microscopic analysis; type: functional, cell-based
Method in brief: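 HCT-116 cells exposed at 2× IC50 for 24 h, washed, then stained with JC-1 in fresh medium for 20 min at 37 °C and rinsed. Red aggregates and green monomers imaged by fluorescence microscopy at 40×.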

MCF-10A [30] = assay: Induction of apoptosis in human MCF10A cells assessed as necrotic cells at 1 times IC50 after 24 hrs by annexin V-FITC/propidium iodide staining-based flow cytometry method (reference value: 0.57%); type: cell-based
HCT-116 [31] = assay: Induction of apoptosis in human HCT116 cells assessed as early apoptotic cells at 2 times IC50 after 24 hrs by annexin V-FITC/propidium iodide staining-based flow cytometry method (reference value: 3.8%); type: functional
HCT-116 [32] = assay: Induction of apoptosis in human HCT116 cells assessed as early apoptotic cells at 1 times IC50 after 24 hrs by annexin V-FITC/propidium iodide staining-based flow cytometry method (reference value: 3.8%); type: functional
MCF-10A [33] = assay: Cytotoxicity against human MCF10A cells assessed as reduction in cell viability after 72 hrs by MTS assay; type: cell-based; method in brief: as §2
HCT-116 [34] = assay: Induction of reactive oxygen species generation in human HCT116 cells assessed as increase in mitochondrial superoxide generation at 1 uM after 12 hrs by MitoSOX red dye-based fluorescence microscopic analysis; type: functional, cell-based
HCT-116 [35] = assay: Induction of apoptosis in human HCT116 cells assessed as late apoptotic cells at 1 uM after 12 hrs by annexin V-FITC/propidium iodide staining-based flow cytometry method (reference value: 5.4%); type: functional
HCT-116 [36] = assay: Induction of apoptosis in human HCT116 cells assessed as necrotic cells at 1 uM after 12 hrs by annexin V-FITC/propidium iodide staining-based flow cytometry method (reference value: 4.8%); type: functional
HCT-116 [37] = assay: Induction of apoptosis in human HCT116 cells assessed as early apoptotic cells at 1 uM after 12 hrs by annexin V-FITC/propidium iodide staining-based flow cytometry method (reference value: 3.8%); type: functional
MCF-10A [38] = assay: Induction of apoptosis in human MCF10A cells assessed as early apoptotic cells at 1 uM after 12 hrs by annexin V-FITC/propidium iodide staining-based flow cytometry method (reference value: 0.20%); type: cell-based
Method in brief: (§5)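 Cells were stained with Annexin V-FITC/PI and gated by flow cytometry into live, early apoptotic, late apoptotic and necrotic quadrants. Apoptotic fraction is early plus late, mean ± SD of three independent experiments.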

[39] = Induction of apoptosis in human MCF10A cells assessed as viable cells at 1 uM after 12 hrs by annexin V-FITC/propidium iodide staining-based flow cytometry method (reference value: 95.4%); type: cell-based, MCF-10A; conditions: read-out: Activity; method in brief: as §5
HCT-116 [40] = assay: Induction of apoptosis in human HCT116 cells after 12 hrs by annexin V-FITC/propidium iodide staining-based flow cytometry method; type: functional, cell-based
HCT-116 [41] = assay: Induction of apoptosis in human HCT116 cells at 1 uM after 12 hrs by acridine orange/ethidium bromide staining-based fluorescence microscopic analysis; type: functional, cell-based
HCT-116 [42] = assay: Induction of mitochondrial membrane depolarization in human HCT116 cells at 1 uM after 12 hrs by JC-1 staining based fluorescence microscopic analysis; type: functional, cell-based
HCT-116 [43] = assay: Induction of apoptosis in human HCT116 cells assessed as viable cells at 1 uM after 12 hrs by annexin V-FITC/propidium iodide staining-based flow cytometry method (reference value: 86.0%); type: functional; conditions: HCT-116, 12 h, read-out: Activity
MCF-10A [44] = assay: Induction of apoptosis in human MCF10A cells assessed as necrotic cells at 1 uM after 12 hrs by annexin V-FITC/propidium iodide staining-based flow cytometry method (reference value: 0.57%); type: cell-based; method in brief: as §5
MCF-10A [45] = assay: Induction of apoptosis in human MCF10A cells after 12 hrs by annexin V-FITC/propidium iodide staining-based flow cytometry method; type: cell-based; method in brief: as §5

COc1ccc(OC)c(C(=O)/C=C/c2nc3ccccc3c(=O)[nH]2)c1
Activity (HCT-116 [1]): Active | Activity (HCT-116 [2]): 10.8% | Activity (MCF-10A [3]): 5.38% | IC50 (HeLa): 8.37 µM | viability at 24 h, 2 times IC50 [4]: 92.6% | Activity (MCF-10A [5]): 4.67% | Activity (HCT-116 [6]): Dose-dependent effect | IC50 (HCT-116 [7]): 3.56 µM | Activity (HCT-116 [8]): Dose-dependent effect | Activity (HCT-116 [9]): Active | Activity (HCT-116 [10]): Active | IC50 (HT-29): 6.18 µM | Activity (HCT-116 [11]): 78.2% | Activity (HCT-116 [12]): 9.7% | Activity (HCT-116 [13]): Active | Activity (MCF-10A [14]): 1.19% | IC50 (MCF7 [15]): 4.08 µM | Activity (HCT-116 [16]): 29.1% | Activity (MCF7 [17]): >=50% | viability at 24 h, 1 times IC50 [18]: 94.4% | Activity (HCT-116 [19]): Dose-dependent effect | selectivity ratio [20]: > 2 | Activity (HCT-116 [21]): Active | Activity (MCF-10A [22]): Dose-dependent effect | Activity (MCF-10A [23]): 0.3% | Activity (HCT-116 [24]): 8.9% | Activity (HCT-116 [25]): >=50% | IC50 (MDA-MB-231): 10.6 µM | Activity (HCT-116 [26]): Active | Activity (MCF-10A [27]): 0.87% | IC50 (A549): 12.7 µM | Activity (HCT-116 [28]): 54.3% | Activity (HCT-116 [29]): Active | Activity (MCF-10A [30]): 0.62% | Activity (HCT-116 [31]): 6.9% | Activity (HCT-116 [32]): 2.1% | IC50 (MCF-10A [33]): 9.81 µM

CN[C@@H]1C[C@H]2O[C@@](C)([C@@H]1OC)n1c3ccccc3c3c4c(c5c6ccccc6n2c5c31)C(=O)NC4 [STAUROSPORINE]
Activity (HCT-116 [34]): Active | Activity (HCT-116 [35]): 8.4% | Activity (HCT-116 [36]): 3% | Activity (HCT-116 [37]): 25.6% | Activity (MCF-10A [38]): 2.18% | viability at 12 h, 1 µM [39]: 85.6% | Activity (HCT-116 [40]): Dose-dependent effect | Activity (HCT-116 [41]): Active | Activity (HCT-116 [42]): Active | viability at 1 µM (HCT-116 [43]): 63.1% | Activity (MCF-10A [44]): 1.22% | Activity (MCF-10A [45]): Dose-dependent effect
